This is a sample that favours compounds with a hit; in the whole collection about 1.5% have one here.
Keap1-Nrf2 PPI – inhibitors of human Keap1-Nrf2 protein-protein interaction; Q14145; Keap1 Kelch-Nrf2 peptide fluorescence polarization, 1536-well; inhibition, % at 9.4 µM; 340,000 tested, 0.15% active; in the data active means inhibition above about 12%;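 further: human Keap1 Kelch domain with fluorescein labeled Nrf2 9mer peptide probe; 0% = neutral control wells and 100% = peptide positive control; higher means more block of Keap1 binding to Nrf2 peptide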
Target sequence (Q14145 whole entry, looked up, the tested form may be a part): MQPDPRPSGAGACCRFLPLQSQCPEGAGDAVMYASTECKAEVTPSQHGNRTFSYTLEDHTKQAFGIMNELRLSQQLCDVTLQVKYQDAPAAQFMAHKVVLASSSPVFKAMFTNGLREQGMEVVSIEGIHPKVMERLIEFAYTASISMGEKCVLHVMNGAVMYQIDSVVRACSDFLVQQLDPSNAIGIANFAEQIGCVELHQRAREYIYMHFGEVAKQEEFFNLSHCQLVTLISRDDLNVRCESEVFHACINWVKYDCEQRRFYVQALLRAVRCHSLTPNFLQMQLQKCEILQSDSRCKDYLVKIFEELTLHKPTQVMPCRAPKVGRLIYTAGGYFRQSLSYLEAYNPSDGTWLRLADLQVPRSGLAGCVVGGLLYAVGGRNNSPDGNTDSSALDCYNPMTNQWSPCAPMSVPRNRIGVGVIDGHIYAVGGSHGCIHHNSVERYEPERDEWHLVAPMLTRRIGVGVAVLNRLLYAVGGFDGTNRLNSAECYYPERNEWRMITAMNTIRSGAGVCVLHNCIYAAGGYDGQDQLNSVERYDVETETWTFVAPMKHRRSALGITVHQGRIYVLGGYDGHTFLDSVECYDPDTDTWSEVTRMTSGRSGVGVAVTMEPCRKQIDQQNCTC
CAL PDZ FP-1 – inhibitors of human CAL PDZ peptide binding; Q9HD26; purified CAL PDZ, TMR-peptide fluorescence polarization, 1 h; 300,000 tested, 0.92% active; inhibition, % at 24.9 µM;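 active means mean inhibition of at least 30% with at least half of replicates also reaching 30%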;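 further: 0% = DMSO neutral control and 100% = excess unlabeled competitor peptide PRC23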
LANA DNA inh – blocks KSHV LANA C-terminal domain binding to DNA; MBP-C-LANA/FAM-LBS DNA binding, fluorescence polarization; inhibition, % at 9 µM; 340,000 tested, 0.078% active;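 active means highest replicate inhibition at or above 60% at 9 µM, even if other replicates fall short; inactive means all replicates below 60% inhibition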;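 further: 0% = neutral control wells and 100% = 4 µM acridine orange control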
LANA-H2B inh – blocks KSHV LANA binding to histone H2A/H2B; Q9QR71; inhibition, % (concentration not given with the values); 320,000 tested, 0.6% active; cell-free LANA-H2A/H2B peptide, fluorescence polarization; AID 2629; in the data active means inhibition mostly above about 10%, no sharp cut-off; inactive means mostly below about 6.7%
CAL PDZ FP-2 – inhibitors of human CAL PDZ peptide binding; Q9HD26; purified CAL PDZ, TMR-peptide fluorescence polarization, 1 h; AID 504414; 330,000 tested, 0.02% active; inhibition, % at 20 µM;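 active means highest replicate inhibition of at least 40%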;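 further: plate controls were DMSO neutral control wells for no effect and unlabeled competitor peptide control wells for full effect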
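Test system: tagged CAL PDZ domain / Buffer or medium: sodium phosphate/NaCl buffer pH 7.4 with TCEP, IgG, Thesit / Reagent: TMR-labelled reporter peptide T*-PRC34 bound in PDZ groove / Compound dosing: single point, 20 µM / Schedule: 1 h incubation at room temperature before polarization reading / Technique: fluorescence polarization (mP) / Benchmarks: unlabelled peptide, DMSO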
CaV13 FRET inh – Disruptors of the CACNA1D IQ motif to Ca2+-dependent inactivation inhibitor domain association, primary screening, Förster resonance energy transfer in intact living …; HEK cells, CFP/YFP FRET ICDI-IQ, plate reader, 10 min; percent FRET-ratio fall versus neutral wells; inhibition, % at 12.3 µM; 340,000 tested, 0.098% active; AID 743397;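 active means mean replicate inhibition of at least 30% and at least 1% of replicates passing that level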;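 further: 0% = median of the neutral control wells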
* = called active by the depositor; / = no result shown; + = active, no number.

SMILES	Keap1-Nrf2 PPI	CAL PDZ FP-1	LANA DNA inh	LANA-H2B inh	CAL PDZ FP-2	CaV13 FRET inh
COc1ccc(S(=O)(=O)N2CCC(C(=O)N[C@H](C(=O)NCc3ccncc3)C(C)C)CC2)cc1	4.5	0.4	1.6	1.4	-2.6	-14.6
Cc1cc([N+](=O)[O-])nn1CC(=O)N/N=C/c1ccccc1F	1.0	44.1*	1.5	-6.2	-1.0	4.2
Cc1ccc(NC(=O)Cn2ccsc2=N)cc1S(=O)(=O)N(C)C	-2.7	/	1.5	-5.5	-1.0	-4.9
CCN(C[C@H]1N[C@@](Cc2ccccc2)(C(=O)OC)[C@H]2C(=O)N(C)C(=O)[C@@H]12)C(=O)NC(C)C	0.5	7.2	-0.7	+	-0.4	-7.1
CC(C)[C@@H](C)/C=C/[C@@H](C)[C@H]1CC[C@@H]2[C@]1(C)CCC1[C@]23C=C[C@]2(C[C@@H](O)CC[C@]12C)N(c1ncc(C(F)(F)F)cc1Cl)O3 (some centres undefined)	/	/	/	/	/	-9.1
COCCN(C(=O)COC(=O)/C=C/c1ccc2ccccc2n1)c1c(N)n(Cc2ccccc2)c(=O)[nH]c1=O	-3.1	42.9*	-3.1	1.3	-4.4	/
CCCNC(=O)C1CCN(S(=O)(=O)c2ccc3[nH]c(=O)ccc3c2)CC1	3.9	/	1.0	20.2*	-0.2	-5.8
O=C(N/N=C1\C(=O)c2cccc3cccc1c23)c1ccc(O)cc1	0.5	-2.1	4.8	+	0.2	/
O=C(NCc1nnc(SCC(=O)N2CCCCC2)o1)c1c(F)cccc1Cl	-4.0	78.1*	-0.2	0.7	-1.3	-2.8
Cc1cc([N+](=O)[O-])nn1CC(=O)Nc1cc(F)ccc1F	1.3	69.5*	4.5	-6.0	-2.0	-6.0
Cc1cc(C)n2nc(SCc3cccc(S(=O)(=O)N(C)C)c3)nc2n1	0.5	42.8*	0.3	-8.1	/	-17.5
COc1cc(/C=C2\SC(=S)N(NS(=O)(=O)c3ccc(C)cc3)C2=O)cc(OC)c1OC	-2.5	-0.4	0.0	5.9	-0.3	-2.9
CC1Oc2cc3oc4c(O)c(O)ccc4c(=O)c3c(O)c2C1(C)C (centres undefined)	-8.2	-6.0	1.1	-0.6	-0.5	/
CCN(CC)c1ccc2cc(-c3nc4ccccc4[nH]3)c(=O)oc2c1	-16.2	/	20.8	26.9*	-0.8	/
CC(Sc1nc2ccccc2[nH]1)C(=O)Nc1ccccc1F (centres undefined)	-0.6	0.6	0.7	13.1*	-2.6	-4.4
Cc1c(C(=O)OCCOc2ccccc2)[nH]c2c1C(=O)CCC2	-1.5	-1.4	-0.4	0.7	-1.5	-1.5
COc1ccc(C(=O)N2CCOC2CNC(=O)C(=O)NCc2ccco2)cc1 (centres undefined)	-3.2	2.1	-0.9	+	-0.7	-1.9
Cc1cc(F)ccc1NCc1ccc([N+](=O)[O-])cc1	-0.4	46.0*	-0.2	3.1	-1.0	-6.5
CCOC(=O)C1CCN(C(=O)c2sc3nc(-c4ccc(F)cc4)cn3c2C)CC1	1.5	-5.5	1.3	136.5*	-3.4	-4.6
COc1ccc(/C=C/CN2CCCC(CO)(Cc3cccc(Cl)c3)C2)cc1 (centres undefined)	1.5	54.4*	0.4	0.8	-2.0	-4.1
CCc1ccc(NC(=O)c2cc(Br)ccc2Br)cc1	/	/	/	0.7	/	-19.1
CC(C)(C)S(=O)N1C[C@@H]2CC(=O)C=C2[C@H]1CCO (some centres undefined)	/	/	/	/	/	-6.2
COCCN1Cc2cc(C(=O)OC)c3c(c2C1=O)c1cc(OC)ccc1n3C(=O)c1ccccc1	/	/	/	/	/	-8.3
Nc1nnc(N)c2ccccc12	5.7	57.2*	1.3	-1.7	-0.6	-6.2
CC(C)CNC(=O)NC(=O)COC(=O)COc1ccc(Cl)cc1Cl	-1.2	45.0*	0.6	-4.7	-0.7	-15.2
SMILES	Keap1-Nrf2 PPI	CAL PDZ FP-1	LANA DNA inh	LANA-H2B inh	CAL PDZ FP-2	CaV13 FRET inh
O=C(CN1CCN(c2ccccc2F)CC1)NC(=O)NCc1ccco1	-2.3	44.1*	0.6	0.7	0.0	-6.3
COCCCNC(=O)c1ccc2c(=O)n(Cc3ccc4c(c3)OCO4)c(=S)[nH]c2c1	0.9	-1.8	0.9	4.4	-0.2	-5.2
C/C(=N\NC(=O)CNC(=O)c1ccc2c(c1)OCCO2)c1ccco1	-1.1	6.9	-0.5	-0.8	0.2	-0.7
COC(=O)[C@]12C[C@H](CC(=O)N3CCSCC3)C(=O)N(Cc3ccccc3)C1=C[C@H](C(C)C)O[C@@H]2C1CC1	/	/	/	/	/	-12.2
COc1cccc(C(=O)N[C@H](C(=O)N2CCC[C@H]2C(=O)NCc2ccccc2)C(C)C)c1	/	/	/	/	/	-5.9
CCOC(=O)N/N=C(\C)c1ccc(OC(F)F)cc1OC(F)F	3.3	0.1	1.3	-1.0	-3.0	9.1
CC(=O)O[C@H]1C=C[C@@H](C#Cc2ccc(C(C)(C)C)cc2)O[C@@H]1COC(=O)Nc1ccccc1	/	/	/	/	/	-7.3
S=c1c2c(nc3nc[nH]n13)CCC2	-2.2	/	62.8*	1.5	-0.1	-16.3
COC(=O)[C@@]12C[C@@H](CC(=O)NCCC(C)C)C(=O)N(Cc3ccc4c(c3)OCO4)C1=CCC(C)(C)C2	/	/	/	/	/	-7.9
O=C(c1c[nH]c2ccccc12)N1CCOCC1	1.8	11.5	-0.4	39.7*	-1.2	0.5
CN(C)CCCNc1ncnc2c1cnn2-c1ccccc1	3.2	/	-0.1	13.6*	0.0	/
O=C(CCNC(=O)c1ccccc1Cl)Nc1cc(C(F)(F)F)ccc1Cl	-3.4	0.7	0.1	5.1	-1.3	-2.6
COC(=O)Nc1ccc(S(=O)(=O)N2CCCCC2C(=O)O)cc1 (centres undefined)	-0.2	73.1*	-1.9	-9.9	-0.8	-7.1
Cc1ccc(CN2C(=O)N/C(=C\c3ccc(-c4ccc(C(=O)O)cc4C)o3)C2=O)cc1	0.8	-1.1	5.9	-0.1	-1.7	3.2
COc1cc(C(=O)OCC(C)=O)ccc1OCc1c(C)noc1C	-0.2	0.8	0.3	/	-0.8	/
Cc1ccc(S(=O)(=O)NN2C(=O)/C(=C/c3cccc(F)c3)SC2=S)cc1	-5.0	33.1*	2.2	-1.8	-5.7	-18.0
Cc1cc(C)c(NC(=O)CSCc2nc3sc(C)c(C)c3c(=O)[nH]2)c(Cl)c1	-5.1	/	0.2	54.7*	-0.5	-4.4
C[C@H](NC(=O)c1ccco1)C(=O)Nc1ccc(C#N)cc1	-3.8	-3.5	-0.5	5.7	-0.9	-3.9
O=C(Nc1ccccc1Cl)C1CCCN(S(=O)(=O)c2ccc(F)cc2)C1 (centres undefined)	-4.7	/	-0.6	8.8*	-3.0	-6.9
CCOC(=O)C1=CCN(S(=O)(=O)c2cccc(Cl)c2)C1c1cccc(Br)c1 (centres undefined)	/	/	/	/	/	-2.1

Bioassay records deposited in PubChem by Broad Institute.
